“Also recorded” adds a separate entry of the source. Values belong to the compound of their own block, whether it stands above or below them.
Tests used:
[1] = test system: ChEH; details: microsomes from rat liver; cited from earlier work
[2] = target: T1, ChEH (Homo sapiens, UniProt Q15125+Q9UBM7); assay: ChEH activity in whole MCF-7 cells; assay type: cell-based; details: for IC50 of ChEH inhibition, fold higher than DDA / ChEH inhibition (in words): MCF-7 cells
Procedure, shortened: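 Whole MCF-7 cells were grown in RPMI with 5% FBS. Conversion to [14C]-CT was resolved by TLC and quantified by densitometry. IC50 came from dose–response curves, as mean±s.e.m. of three independent experiments.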

[3] = test system: mouse brain homogenate; assay: DDA neosynthesis assay; assay type: biochemical; details: 2 μM [14C]-5,6α-EC, His 0.5–200 μM, 37 °C, 10 min
[4] = target: T2, ChEH (Mus musculus, UniProt O88455+P70245); assay: ChEH activity in murine melanoma B16F10 cells; assay type: cell-based
T2 sequence (P70245 1-230): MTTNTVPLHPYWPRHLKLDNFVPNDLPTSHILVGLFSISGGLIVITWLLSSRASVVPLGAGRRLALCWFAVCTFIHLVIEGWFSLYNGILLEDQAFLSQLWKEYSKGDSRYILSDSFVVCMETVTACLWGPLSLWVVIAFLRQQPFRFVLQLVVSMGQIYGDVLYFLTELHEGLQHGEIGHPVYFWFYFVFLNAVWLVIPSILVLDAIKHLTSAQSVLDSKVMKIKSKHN
T2 sequence (O88455 1-471): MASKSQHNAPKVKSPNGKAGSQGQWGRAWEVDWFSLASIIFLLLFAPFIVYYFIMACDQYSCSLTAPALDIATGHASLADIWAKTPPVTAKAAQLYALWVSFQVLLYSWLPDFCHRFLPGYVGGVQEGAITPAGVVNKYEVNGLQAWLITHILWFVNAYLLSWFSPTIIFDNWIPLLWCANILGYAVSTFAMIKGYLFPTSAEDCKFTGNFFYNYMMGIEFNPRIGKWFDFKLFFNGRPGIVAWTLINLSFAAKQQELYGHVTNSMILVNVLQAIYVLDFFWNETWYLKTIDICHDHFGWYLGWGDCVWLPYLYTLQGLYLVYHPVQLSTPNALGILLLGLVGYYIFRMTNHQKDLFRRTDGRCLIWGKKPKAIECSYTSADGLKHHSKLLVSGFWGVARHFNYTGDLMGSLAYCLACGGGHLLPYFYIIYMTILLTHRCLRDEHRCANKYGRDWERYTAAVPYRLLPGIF

[5] = target: T1, ChEH; assay: ChEH activity in human melanoma SK-Mel-28 cells; assay type: cell-based
[6] = target: T2, ChEH; assay: ChEH activity in murine mammary TSA cells; assay type: cell-based
[7] = target: T3, rat mEH (Rattus norvegicus, UniProt P07687); assay: mEH activity assay; assay type: biochemical
T3 sequence (P07687 1-455): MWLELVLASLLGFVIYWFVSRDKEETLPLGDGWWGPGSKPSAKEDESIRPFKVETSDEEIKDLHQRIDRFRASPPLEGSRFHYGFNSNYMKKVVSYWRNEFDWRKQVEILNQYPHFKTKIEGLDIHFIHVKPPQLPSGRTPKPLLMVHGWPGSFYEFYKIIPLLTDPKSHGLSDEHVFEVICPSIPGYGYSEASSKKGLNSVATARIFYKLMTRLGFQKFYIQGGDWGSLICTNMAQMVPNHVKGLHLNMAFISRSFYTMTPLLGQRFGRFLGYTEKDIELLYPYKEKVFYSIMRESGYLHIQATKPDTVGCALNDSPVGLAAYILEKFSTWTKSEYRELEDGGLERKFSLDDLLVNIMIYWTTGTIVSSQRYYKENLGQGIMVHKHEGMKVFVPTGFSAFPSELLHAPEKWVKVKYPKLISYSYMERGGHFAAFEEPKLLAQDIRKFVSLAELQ

[8] = test system: TS/A mammary tumours; assay: TS/A mammary tumours implanted s.c. into immunocompetent mice; assay type: in vivo, mouse
Procedure, shortened: (§1)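 Female mice, 6–8 weeks old, held specific-pathogen-free after 2 weeks quarantine. Strains were C57BL/6 for B16F10 and BALB/c for TS/A. 35,000 exponentially growing cells in 150 μl PBS were implanted s.c. into the flank. Dosing was s.c. every 5 days from implantation day, with a s.c. vehicle control (n=10 per group). Survival was by Kaplan–Meier with log-rank test.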

[9] = target: T4, Human sEH (Homo sapiens, UniProt P34913); assay: sEH activity assay; assay type: biochemical
T4 sequence (P34913 1-555): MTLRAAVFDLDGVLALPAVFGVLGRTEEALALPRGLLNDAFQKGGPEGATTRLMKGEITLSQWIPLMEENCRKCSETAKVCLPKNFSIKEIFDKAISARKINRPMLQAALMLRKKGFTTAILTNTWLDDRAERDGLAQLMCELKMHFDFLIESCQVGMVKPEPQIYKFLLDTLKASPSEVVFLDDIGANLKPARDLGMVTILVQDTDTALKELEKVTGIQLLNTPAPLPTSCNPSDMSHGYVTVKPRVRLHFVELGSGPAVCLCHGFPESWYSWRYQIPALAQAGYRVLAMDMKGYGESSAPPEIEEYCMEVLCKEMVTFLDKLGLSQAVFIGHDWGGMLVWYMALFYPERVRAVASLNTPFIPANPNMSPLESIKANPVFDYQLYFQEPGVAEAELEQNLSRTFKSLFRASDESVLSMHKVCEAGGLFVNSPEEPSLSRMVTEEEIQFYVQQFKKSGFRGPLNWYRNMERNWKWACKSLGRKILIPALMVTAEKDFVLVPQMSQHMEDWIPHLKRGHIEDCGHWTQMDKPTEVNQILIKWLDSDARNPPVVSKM

[10] = test system: B16F10 cells; assay: B16F10 cell differentiation in vitro; assay type: cell-based, mouse; details: 24 h
[11] = target: T1, ChEH; assay: Modality of ChEH inhibition in MCF-7 cell extracts; assay type: biochemical; details: MCF-7 cell extracts, 0.5, 1 and 5 μM DDA; Km increased, Vmax unchanged
[12] = test system: TS/A cells; assay: TS/A cell differentiation in vitro; assay type: cell-based, mouse; details: 24 h
[13] = test system: ER; assay: ER-dependent transcriptional activity; assay type: cell-based, human; details: MELN cells; for inhibition of luciferase stimulation by E2 (ER antagonism): with 10 nM E2, Tam 1 μM
[14] = test system: B16F10 melanoma tumours; assay: B16F10 melanoma tumours implanted s.c. into immunocompetent mice; assay type: in vivo, mouse
Procedure, shortened: as §1

[15] = TS/A tumours, DDA 3.7 μg kg−1, 30 days
[16] = B16F10, treated every 5 days from day of implantation, DDA 0.37 μg kg−1 s.c.

T1 sequence (Q15125 whole entry): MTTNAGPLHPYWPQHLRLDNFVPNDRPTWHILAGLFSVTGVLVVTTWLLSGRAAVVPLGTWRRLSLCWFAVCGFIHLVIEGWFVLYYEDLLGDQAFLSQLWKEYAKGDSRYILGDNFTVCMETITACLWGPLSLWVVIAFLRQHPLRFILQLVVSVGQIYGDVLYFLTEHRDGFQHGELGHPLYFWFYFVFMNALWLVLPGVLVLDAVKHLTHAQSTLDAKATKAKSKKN
T1 sequence (Q9UBM7 whole entry): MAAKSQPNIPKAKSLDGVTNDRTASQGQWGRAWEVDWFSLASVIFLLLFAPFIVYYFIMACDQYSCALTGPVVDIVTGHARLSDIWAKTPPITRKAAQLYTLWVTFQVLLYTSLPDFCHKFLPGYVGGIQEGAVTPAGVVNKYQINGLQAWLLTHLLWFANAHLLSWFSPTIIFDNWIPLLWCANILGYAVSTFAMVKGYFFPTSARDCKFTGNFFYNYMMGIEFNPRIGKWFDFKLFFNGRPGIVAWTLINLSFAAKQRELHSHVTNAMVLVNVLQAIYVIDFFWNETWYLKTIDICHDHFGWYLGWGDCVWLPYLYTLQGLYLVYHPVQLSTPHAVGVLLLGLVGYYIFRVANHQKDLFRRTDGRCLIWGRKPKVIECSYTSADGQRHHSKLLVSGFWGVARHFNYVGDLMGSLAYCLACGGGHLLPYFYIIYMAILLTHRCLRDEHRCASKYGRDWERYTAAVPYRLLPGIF

SMILES: NCCc1c[nH]cn1 [His, histamine]
apparent Vmax of DDA formation [3]: 0.12±0.04 pmol per mg protein per min

SMILES: CC(C)CCC[C@@H](C)[C@H]1CC[C@H]2[C@@H]3C[C@@H](NCCc4c[nH]cn4)[C@@]4(O)C[C@@H](O)CC[C@]4(C)[C@H]3CC[C@]12C [DDA, 5α-Hydroxy-6β-[2-(1H-imidazol-4-yl)-ethylamino]-cholestan-3β-ol]
mEH inhibition (in words) [7]: did not inhibit these enzymes; also recorded: not an inhibitor | MFGE8/lactadherin expression in tumour sections (immunohistochemistry) [8, 15]: increased expression of milk fat globule (MFGE8)/lactadherin | neutral lipid droplets in tumour sections (ORO) [8, 15]: increased accumulation of neutral lipid droplets | intra-tumour immune cell infiltration (CD3, CD11c) ([8]; TS/A tumours, DDA 3.7 μg/kg, 30 days): increased infiltration of CD3^+ T lymphocytes and CD11c^+ dendritic cells | animal survival at day 50 ([8]; TS/A, treated every 5 days from day of implantation, DDA 0.37 μg kg−1 s.c.): 60% | IC50 [4]: 0.252 ± 0.081 µM | IC50 [5]: 0.072 ± 0.015 µM | IC50 [6]: 0.284 ± 0.07 µM | sEH inhibition (in words) [9]: did not inhibit these enzymes; also recorded: not an inhibitor | IC50 [2]: 0.12 ± 0.02 µM | melanin content [10]: increased in a concentration-dependent manner up to 2.5 μM DDA | tyrosinase activity [10]: increased activity of tyrosinase | modality of ChEH inhibition [11]: competitive | increase in ORO staining of neutral lipid droplets vs vehicle ([12]; 1 μM DDA): 2.4 fold | increase in intracellular triglycerides vs vehicle ([12]; 1 μM DDA): 7 fold | MFGE8/lactadherin (immunostaining, flow cytometry) ([12]; 2.5 μM DDA): increased | increase in ORO staining of neutral lipid droplets vs vehicle ([12]; 2.5 μM DDA): 3 fold | increase in intracellular triglycerides vs vehicle ([12]; 2.5 μM DDA): 9 fold | stimulation of luciferase expression (ER agonism) ([13]; increasing concentrations, without E2): did not stimulate the expression of luciferase | inhibition of luciferase stimulation by E2 (ER antagonism) [13]: did not inhibit luciferase stimulation by 17β-estradiol | survivors at day 50 [14, 16]: 40% | tumour growth vs control [14, 16]: significantly inhibited tumour growth | melanin production in tumour sections (Masson–Fontana) ([14]; B16F10 tumours, DDA 3.7 μg kg−1, 23 days): increased production of melanin | intra-tumour immune cell infiltration (CD3, CD11c) ([14]; B16F10 tumours, DDA 3.7 μg/kg, 23 days): increased infiltration of CD3^+ T lymphocytes and CD11c^+ dendritic cells

SMILES: CC/C(=C(\c1ccccc1)c1ccc(OCCN(C)C)cc1)c1ccccc1 [Tam, Tamoxifen, reference compound]
inhibition of luciferase stimulation by E2 (ER antagonism) [13]: completely inhibited luciferase expression

Further lines, with some results ahead:

IC50 [2]: 5.09 ± 1.4 µM | IC50 of ChEH inhibition, fold higher than DDA [2]: 42 fold
SMILES: CC(C)CCC[C@@H](C)[C@H]1CC[C@H]2[C@@H]3C(=O)C=C4C[C@@H](O)CC[C@]4(C)[C@H]3CC[C@]12C [7-ketocholesterol]
ChEH inhibition (in words) [1]: inhibited ChEH in microsomes from rat liver

ChEH inhibition (in words) ([4]; B16F10 cells): inactive against ChEH | ChEH inhibition (in words) ([5]; SK-Mel-28 cells): inactive against ChEH | ChEH inhibition (in words) ([6]; TSA cells): inactive against ChEH | ChEH inhibition (in words) [2]: did not inhibit ChEH activity
SMILES: CC(C)CCC[C@@H](C)[C@H]1CC[C@H]2[C@@H]3C[C@@H](n4cncc4CCN)[C@@]4(O)C[C@@H](O)CC[C@]4(C)[C@H]3CC[C@]12C [Compound C17, 5α-hydroxy-6β-[5-(2-amino-ethyl)-imidazol-1-yl]-cholestan-3β-ol]

IC50 [2]: 12 ± 2.9 µM | IC50 of ChEH inhibition, fold higher than DDA [2]: 100 fold
SMILES: CC(C)CCC[C@@H](C)[C@H]1CC[C@H]2[C@@H]3[C@H](O)C=C4C[C@@H](O)CC[C@]4(C)[C@H]3CC[C@]12C [Compound 7α-OHCh, 7α-hydroxycholesterol]
ChEH inhibition (in words) [1]: inhibited ChEH in microsomes from rat liver

ChEH inhibition (in words) [2]: unable to inhibit ChEH
SMILES: C[C@H](CCCC(C)(C)O)[C@H]1CC[C@H]2[C@@H]3CC=C4C[C@@H](O)CC[C@]4(C)[C@H]3CC[C@]12C [Compound 25-OHCh]
ChEH inhibition (in words) [1]: did not inhibit ChEH

— article PMC3674249 (Nature Communications, 2013)
